The nature of assay [1]: Her2 expression decrease, cell viability multiplex – SKBR3 breast tumor cells, AlphaScreen, ATP viability, primary screen (AID 461;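 active = Her2 level under about 52% in both replicate screens, with viability over 70% of control, limit read from the data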;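 for Her2 level: lower value means less Her2 protein in the cells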;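 for viability: percent of carrier control wells set as 100% viability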). To be noted: SKBR3 Her2 protein level, 18-24 h, measured here: SKBR3 viability, ATP luminescence, at 10 µM. Background: In Alpha technology, singlet oxygen from a donor bead excites a nearby acceptor bead.
The target in assay [2] is Receptor tyrosine-protein kinase erbB-2 (Homo sapiens) (UniProt P04626). Described as above. To be noted: 18-24 h, at 10 µM, stronger effect = lower value.
Sequence of Receptor tyrosine-protein kinase erbB-2 (Homo sapiens) (P04626 whole entry, looked up): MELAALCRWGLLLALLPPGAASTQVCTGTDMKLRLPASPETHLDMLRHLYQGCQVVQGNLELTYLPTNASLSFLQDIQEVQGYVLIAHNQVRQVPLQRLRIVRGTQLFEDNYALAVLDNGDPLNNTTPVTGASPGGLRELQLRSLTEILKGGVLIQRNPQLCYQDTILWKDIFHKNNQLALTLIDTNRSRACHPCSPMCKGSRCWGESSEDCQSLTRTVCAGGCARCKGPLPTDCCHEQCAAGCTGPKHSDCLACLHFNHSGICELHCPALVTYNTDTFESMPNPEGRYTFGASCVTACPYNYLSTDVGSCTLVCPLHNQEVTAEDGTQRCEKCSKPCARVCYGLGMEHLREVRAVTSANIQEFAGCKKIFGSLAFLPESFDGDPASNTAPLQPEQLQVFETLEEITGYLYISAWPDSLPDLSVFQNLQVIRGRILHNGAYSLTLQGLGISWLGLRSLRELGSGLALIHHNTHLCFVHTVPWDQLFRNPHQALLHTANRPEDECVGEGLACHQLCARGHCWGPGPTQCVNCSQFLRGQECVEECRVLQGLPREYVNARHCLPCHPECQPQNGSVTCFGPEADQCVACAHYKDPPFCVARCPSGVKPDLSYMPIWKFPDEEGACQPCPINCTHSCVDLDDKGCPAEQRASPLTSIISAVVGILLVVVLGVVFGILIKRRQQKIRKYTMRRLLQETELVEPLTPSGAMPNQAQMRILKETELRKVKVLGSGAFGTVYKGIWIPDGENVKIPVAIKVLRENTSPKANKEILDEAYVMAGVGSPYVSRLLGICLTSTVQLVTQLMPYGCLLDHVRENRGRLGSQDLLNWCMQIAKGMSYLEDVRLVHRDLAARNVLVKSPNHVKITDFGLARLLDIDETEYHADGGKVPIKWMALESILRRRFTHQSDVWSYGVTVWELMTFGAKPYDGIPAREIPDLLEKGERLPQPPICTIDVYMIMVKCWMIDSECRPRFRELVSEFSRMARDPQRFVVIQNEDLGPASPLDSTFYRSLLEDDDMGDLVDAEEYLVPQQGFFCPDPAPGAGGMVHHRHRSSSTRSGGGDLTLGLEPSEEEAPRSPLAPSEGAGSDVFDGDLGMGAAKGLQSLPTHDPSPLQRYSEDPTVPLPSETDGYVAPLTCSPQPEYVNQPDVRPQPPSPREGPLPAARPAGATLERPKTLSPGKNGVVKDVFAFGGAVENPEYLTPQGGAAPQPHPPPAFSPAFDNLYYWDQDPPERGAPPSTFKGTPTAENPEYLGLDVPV
A short description of assay [3]: reduced viability of SK-BR-3 breast cancer cells – cell-based, 24 h, human, pilot screen (AID 572).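 Note: compound exposure lasted between 18 and 24 h rather than exactly 24 h; 100% = carrier-treated control wells.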 To be noted: SK-BR-3 viability, CellTiter-Glo luminescence, at 10 µM, stronger effect = lower value.
Assay [4] can be described thus: HUVEC growth inhibition – cell-based, human, primary screen (AID 575;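 active = viability at or below 30% in both replicate assays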;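 note: 100% = median of untreated cell wells with 0.1% DMSO on each plate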). To be noted: HUVEC proliferation, CellTiter-Glo luminescence, 72 h; at 10 µM; stronger effect = lower value. The procedure, abridged:
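Test system: HUVEC primary cells. Quantity: 1250 endothelial cells in each well. Dosing: single-point 10 µM, DMSO 0.1% final. Incubation: 72 h treatment at 37 °C. Measured by: CTG luminescence. Control set: DMSO cell controls and MePR drug controls. Plate: collagen-coated 384-well format.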
A general note: ATP-based viability assays read luminescence as a measure of living cells.

Assay [5] can be described thus: H69AR cell proliferation blockers – human, duplicate replicates, primary screen (AID 580;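 active = viability at or under a set limit in both replicates, limit being median viability minus 3 SD, cut at about 48% in these data, passing the limit was not always enough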;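 note: 100% = mean luminescence of untreated wells and 0% = no signal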). The following applies: H69AR lung tumor cells viability, ATP luminescence, 72 h; at 10 µM; stronger effect = lower value.
Assay [6] in a line: MRP1 drug-resistance reversers in H69AR cells – cell-based, doxorubicin co-treatment, pilot screen (AID 601;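 active = viability loss from added drug above about 55%, and viability with drug at most 40%, in both replicates, limit read from the data, passing the limit was not always enough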). To be noted: CellTiter-Glo, 72 h, at 10 µM; for differential viability (reversal): stronger effect = higher value.
Where [7] appears, read: H69AR cells + 2 uM doxorubicin, measured here: viability with 2 uM doxorubicin, stronger effect = lower value.
Where [8] appears, read: H69AR cells, compound alone cytotoxicity.

The structures appear in SMILES notation. Calls of active or inactive are those of the source.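 Rule for the calls, unless noted: active = viability at or below 10% of carrier control in both of two separate runs; inconclusive = viability at or below 10% in only one of the two runs; inactive = the rest.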

As for `Cc1cn([C@H]2C[C@H](N=[N+]=[N-])[C@@H](CO)O2)c(=O)[nH]c1=O`, the viability in assay [1] was 91.5%; in assay [3] it was 91.5% (inactive); in assay [4] it was 104% (inactive); in assay [5], 96.5% (inactive); in assay [6] (setting [7]), 92.4%; in assay [6] (setting [8]), 96.5%. The Her2 level in assay [2] was 90% (inactive). The differential viability (reversal) in assay [6] (H69AR cells + 2 uM doxorubicin) was 4.1% (inactive).
Turning to `OCCOCCN1CCN(C(c2ccccc2)c2ccc(Cl)cc2)CC1` (stereo not drawn), the viability in assay [1] was 79%; in assay [3], 79% (inactive); in assay [4], 90.1% (inactive); in assay [5], 98.3% (inactive); in assay [6] (setting [7]) it was 89%; in assay [6] (setting [8]) it was 98.3%. Also, in assay [2], the Her2 level was 80% (inactive). Moreover, in assay [6] (H69AR cells + 2 uM doxorubicin), the differential viability (reversal) is 9.31% (inactive).
Take `CC1(C)O[C@@H]2C[C@H]3[C@@H]4CCC5=CC(=O)C=C[C@]5(C)[C@@]4(F)[C@@H](O)C[C@]3(C)[C@]2(C(=O)CO)O1`: the viability in assay [1] is 90.5%; in assay [3], 90.5% (inactive); in assay [4], 103% (inactive); in assay [5] it was 92.8% (inactive); in assay [6] (setting [7]), 103%; in assay [6] (setting [8]), 92.8%. The Her2 level in assay [2] is 128% (inactive). Also, the differential viability (reversal) in assay [6] (H69AR cells + 2 uM doxorubicin) was -10.5% (inactive).
`CC[N+](C)(C)c1cccc(O)c1`: the viability in assay [1] is 97.5%; in assay [3], 97.5% (inactive); in assay [4], 81.1% (inactive); in assay [5], 95% (inactive); in assay [6] (setting [7]), 85.3%; in assay [6] (setting [8]), 95%. In addition, the Her2 level in assay [2] is 94.5% (inactive). In assay [6] (H69AR cells + 2 uM doxorubicin), the differential viability (reversal) is 9.69% (inactive).
With `CN1Cc2c(N)cccc2C(c2ccccc2)C1` (stereo not drawn), the viability in assay [1] is 81%; in assay [3], 81% (inactive); in assay [4] it was 106% (inactive); in assay [5], 102% (inactive); in assay [6] (setting [7]), 96.5%; in assay [6] (setting [8]), 102%. The Her2 level in assay [2] was 102% (inactive). Further, the differential viability (reversal) in assay [6] (H69AR cells + 2 uM doxorubicin) was 5.5% (inactive).
For `c1ccc2[nH]c(-c3cscn3)nc2c1`, the viability is 106% in assay [1]; 106% (inactive) in assay [3]; 91.1% (inactive) in assay [4]; 97.9% (inactive) in assay [5]; 102% in assay [6] (setting [7]); 97.9% in assay [6] (setting [8]). The Her2 level in assay [2] was 104% (inactive). The differential viability (reversal) in assay [6] (H69AR cells + 2 uM doxorubicin) was -4.19% (inactive).
Take `C[C@]12CC[C@@H]3c4ccc(O[C@@H]5O[C@H](C(=O)O)[C@@H](O)[C@H](O)[C@H]5O)cc4CC[C@H]3[C@@H]1C[C@@H](O)[C@@H]2O`: the viability in assay [1] was 102%; in assay [3], 102% (inactive); in assay [4] it was 89.5% (inactive); in assay [5] it was 102% (inactive); in assay [6] (setting [7]), 84.8%; in assay [6] (setting [8]), 102%. In assay [2], the Her2 level is 92.5% (inactive). Besides, the differential viability (reversal) in assay [6] (H69AR cells + 2 uM doxorubicin) was 17.1% (inactive).
As for `O=C(NCC1CCCCN1)c1cc(OCC(F)(F)F)ccc1OCC(F)(F)F` (stereo not drawn), the viability in assay [1] was 86%; in assay [3] it was 86% (inactive); in assay [4], 91.8% (inactive); in assay [5] it was 97.9% (inactive); in assay [6] (setting [7]), 102%; in assay [6] (setting [8]), 97.9%. In addition, the Her2 level in assay [2] was 101% (inactive). The differential viability (reversal) in assay [6] (H69AR cells + 2 uM doxorubicin) was -4.55% (inactive).
For the compound `c1ccc2c(CC3=NCCN3)cccc2c1`, the viability in assay [1] was 101%; in assay [3], 101% (inactive); in assay [4] it was 91.7% (inactive); in assay [5], 93.8% (inactive); in assay [6] (setting [7]), 78.9%; in assay [6] (setting [8]) it was 93.8%. Also, the Her2 level in assay [2] is 99.5% (inactive). Further, the differential viability (reversal) in assay [6] (H69AR cells + 2 uM doxorubicin) is 14.9% (inactive).
Regarding `COc1ccccc1OCC(O)COC(N)=O` (stereo not drawn), the viability in assay [1] was 93.5%; in assay [3] it was 93.5% (inactive); in assay [4], 90.5% (inactive); in assay [5], 99.9% (inactive); in assay [6] (setting [7]), 92%; in assay [6] (setting [8]) it was 99.9%. In addition, the Her2 level in assay [2] is 96% (inactive). In assay [6] (H69AR cells + 2 uM doxorubicin), the differential viability (reversal) was 7.94% (inactive).
As to `Cc1cc(NC(=O)C2=C(O)c3ccccc3S(=O)(=O)N2C)no1`, the viability was 96.5% in assay [1]; 96.5% (inactive) in assay [3]; 109% (inactive) in assay [4]; 112% (inactive) in assay [5]; 94.7% in assay [6] (setting [7]); 112% in assay [6] (setting [8]). Moreover, the Her2 level in assay [2] was 113% (inactive). In addition, in assay [6] (H69AR cells + 2 uM doxorubicin), the differential viability (reversal) was 16.9% (inactive).
As for `COC(=O)[C@@H](N)Cc1ccc(O)cc1`, the viability in assay [1] is 106%; in assay [3], 106% (inactive); in assay [4] it was 82.9% (inactive); in assay [5], 109% (inactive); in assay [6] (setting [7]) it was 93.8%; in assay [6] (setting [8]), 109%. Besides, the Her2 level in assay [2] was 108% (inactive). Further, the differential viability (reversal) in assay [6] (H69AR cells + 2 uM doxorubicin) is 15.7% (inactive).
For the compound `COc1ccc2cc([C@H](C)C(=O)O)ccc2c1`, the viability in assay [1] is 93.5%; in assay [3], 93.5% (inactive); in assay [4], 111% (inactive); in assay [5] it was 94.8% (inactive); in assay [6] (setting [7]), 83%; in assay [6] (setting [8]), 94.8%. Besides, in assay [2], the Her2 level was 107% (inactive). In assay [6] (H69AR cells + 2 uM doxorubicin), the differential viability (reversal) was 11.8% (inactive).
Take `CC(C)[N+](C)(CCOC(=O)C1c2ccccc2Oc2ccccc21)C(C)C`: the viability was 108% in assay [1]; 108% (inactive) in assay [3]; 100% (inactive) in assay [4]; 88.1% (inactive) in assay [5]; 85.7% in assay [6] (setting [7]); 88.1% in assay [6] (setting [8]). In addition, the Her2 level in assay [2] is 93% (inactive). Further, the differential viability (reversal) in assay [6] (H69AR cells + 2 uM doxorubicin) was 2.38% (inactive).
For `CO[C@@]1(NC(=O)CSCC#N)C(=O)N2C(C(=O)O)=C(CSc3nnnn3C)CS[C@@H]21`, the viability in assay [1] was 110%; in assay [3], 110% (inactive); in assay [4], 97% (inactive); in assay [5], 95% (inactive); in assay [6] (setting [7]), 101%; in assay [6] (setting [8]), 95%. The Her2 level in assay [2] was 136% (inactive). Also, the differential viability (reversal) in assay [6] (H69AR cells + 2 uM doxorubicin) was -5.77% (inactive).
For the compound `CCCCOc1ccc(OCCCN2CCOCC2)cc1`, the viability in assay [1] was 96.5%; in assay [3], 96.5% (inactive); in assay [4], 91.7% (inactive); in assay [5] it was 103% (inactive); in assay [6] (setting [7]), 95.2%; in assay [6] (setting [8]) it was 103%. Besides, in assay [2], the Her2 level is 108% (inactive). For the same compound, the differential viability (reversal) in assay [6] (H69AR cells + 2 uM doxorubicin) was 7.79% (inactive).
In the case of `O=C(O)c1cc(=O)c2c(OCC(O)COc3cccc4oc(C(=O)O)cc(=O)c34)cccc2o1`, the viability in assay [1] is 102%; in assay [3], 102% (inactive); in assay [4] it was 121% (inactive); in assay [5], 106% (inactive); in assay [6] (setting [7]), 91.5%; in assay [6] (setting [8]), 106%. For the same compound, the Her2 level in assay [2] is 102% (inactive). Moreover, the differential viability (reversal) in assay [6] (H69AR cells + 2 uM doxorubicin) was 14.7% (inactive).
Regarding `COc1ccc([C@@H]2Sc3ccccc3N(CCN(C)C)C(=O)[C@@H]2OC(C)=O)cc1`, the viability is 76% in assay [1]; 76% (inactive) in assay [3]; 100% (inactive) in assay [4]; 92.1% (inactive) in assay [5]; 103% in assay [6] (setting [7]); 92.1% in assay [6] (setting [8]). For the same compound, the Her2 level in assay [2] was 106% (inactive). In addition, in assay [6] (H69AR cells + 2 uM doxorubicin), the differential viability (reversal) was -11.2% (inactive).
Take `CC(=O)N[C@@H](CS)C(=O)O`: the viability was 105% in assay [1]; 105% (inactive) in assay [3]; 90.8% (inactive) in assay [4]; 101% (inactive) in assay [5]; 88.6% in assay [6] (setting [7]); 101% in assay [6] (setting [8]). Further, the Her2 level in assay [2] is 105% (inactive). Further, in assay [6] (H69AR cells + 2 uM doxorubicin), the differential viability (reversal) is 12.8% (inactive).
As for `CCC(NC(C)C)C(O)c1ccc(O)c2[nH]c(=O)ccc12` (stereo not drawn), the viability was 108% in assay [1]; 108% (inactive) in assay [3]; 107% (inactive) in assay [4]; 94.4% (inactive) in assay [5]; 82.7% in assay [6] (setting [7]); 94.4% in assay [6] (setting [8]). Moreover, the Her2 level in assay [2] was 94.5% (inactive). Besides, in assay [6] (H69AR cells + 2 uM doxorubicin), the differential viability (reversal) is 11.7% (inactive).
`Cc1cccc(C)c1NC(=O)C1CCCCN1C` (stereo not drawn): the viability in assay [1] is 108%; in assay [3] it was 108% (inactive); in assay [4], 104% (inactive); in assay [5], 99.7% (inactive); in assay [6] (setting [7]), 87.7%; in assay [6] (setting [8]), 99.7%. Also, the Her2 level in assay [2] was 101% (inactive). Moreover, the differential viability (reversal) in assay [6] (H69AR cells + 2 uM doxorubicin) was 12% (inactive).

For orientation: viability means a read-out of living cells in per cent, often relative to untreated cells.

Values taken from PubChem BioAssay.
